Data reported in ChEMBL document CHEMBL1144440, “A-ring-substituted estrogen-3-O-sulfamates: potent multitargeted anticancer agents” (J Med Chem, 2005).

Key:
MCF7 = assay: Inhibition of the growth of human breast cancer MCF-7 cells done for 96 hr at 37 degree C with compound; details: MCF7, 96 h
SF-539 = assay: Concentration required to inhibit the growth of SF-539 human CNS cancer cells by 50%; type: functional
How it was run: (§1)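 NCI 55 human cancer cell line panel screen; GI50 is the concentration giving 50% growth inhibition; compounds tested over 10^-4 to 10^-8 M.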

DU-145 = assay: Concentration required to inhibit the growth of DU-145 human prostate cancer cells by 50%; type: functional
How it was run: as §1

[1] = Mean graph midpoint (MGM) against a panel of human tumor cell lines; type: functional
How it was run: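 NCI 55 cell line panel; mean graph midpoint is the mean concentration giving 50% growth inhibition across all cell lines successfully evaluated; tested range 10^-4 to 10^-8 M, so 0.01 µM is the […] possible value.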

HCT-116 = assay: Concentration required to inhibit the growth of HCT116 human colon cancer cells by 50%; type: functional
How it was run: as §1

SN12C = assay: Concentration required to inhibit the growth of SN12C human renal cancer cells by 50%; type: functional
How it was run: as §1

[2] = Concentration required to inhibit the growth of HOP-6 human lung cancer cells by 50%; type: functional; details: Cancer cell lines
How it was run: as §1

MDA-MB-435 = assay: Concentration required to inhibit the growth of MDA-MB-435 human breast cancer cells by 50%; type: functional
How it was run: as §1

OVCAR-3 = assay: Concentration required to inhibit the growth of OVCAR-3 human ovarian cancer cells by 50%; type: functional
How it was run: as §1

UACC-62 = assay: Concentration required to inhibit the growth of UACC-62 human melanoma cells by 50%; type: functional
How it was run: as §1

Steryl-sulfatase = target: T1, Steryl-sulfatase (Homo sapiens, UniProt P08842); assay: Inhibitory concentration against steroid sulfatase in placental microsomes; design: species or system Placenta
T1 sequence (P08842 whole entry): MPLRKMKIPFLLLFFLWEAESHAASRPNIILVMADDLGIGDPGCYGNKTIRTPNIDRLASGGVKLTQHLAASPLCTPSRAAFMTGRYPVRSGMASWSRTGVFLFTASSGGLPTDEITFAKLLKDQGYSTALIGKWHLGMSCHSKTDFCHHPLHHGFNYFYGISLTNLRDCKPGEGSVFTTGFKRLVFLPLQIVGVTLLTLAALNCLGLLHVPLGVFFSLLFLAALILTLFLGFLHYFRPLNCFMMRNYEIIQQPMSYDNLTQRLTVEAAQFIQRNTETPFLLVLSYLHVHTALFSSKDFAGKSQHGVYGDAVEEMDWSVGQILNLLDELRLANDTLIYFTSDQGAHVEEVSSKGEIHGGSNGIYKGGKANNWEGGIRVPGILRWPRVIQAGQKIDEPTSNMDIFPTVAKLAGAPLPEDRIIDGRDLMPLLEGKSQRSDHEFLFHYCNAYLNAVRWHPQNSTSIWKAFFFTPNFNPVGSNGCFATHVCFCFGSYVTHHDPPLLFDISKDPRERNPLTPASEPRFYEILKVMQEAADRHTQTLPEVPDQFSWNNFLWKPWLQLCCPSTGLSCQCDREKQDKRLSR

Mus musculus = assay: Reduction of tumor growth in female mice transplanted with xenografts derived from MDA-MB-435 (ER-) human breast cancer cells after 28 days of treatment at 20 mg/kg oral dose; type: functional, organism-based; design: dose 20 mg/kg, route oral; details: MDA-MB-435, 672 h
How it was run: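 Oral daily dosing for 28 days. Drug was dissolved in minimal THF, then diluted with propylene glycol. Vehicle controls received THF/propylene glycol. Groups were 12 female mice bearing MDA-MB-435 xenografts, with dosing started at 100-200 mm³. Tumour length and width were measured weekly, volume = l × w²/2, and monitoring continued 28 days after dosing. Growth was compared with controls by Student's t test.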

Structure (SMILES) | GI50 (MCF7) | GI50 (SF-539) | GI50 (DU-145) | MGM [1] | GI50 (HCT-116) | GI50 (SN12C) | GI50 [2] | GI50 (MDA-MB-435) | GI50 (OVCAR-3) | further results
CCOc1cc2c(cc1OS(N)(=O)=O)CC[C@@H]1[C@@H]2CC[C@]2(C)[C@@H](O)CC[C@@H]12 | 0.61 µM |  |  |  |  |  |  |  |  | 
C[S+]([O-])c1cc2c(cc1O)CC[C@@H]1[C@@H]2CC[C@]2(C)C(=O)CC[C@@H]12 (some centres undefined) | > 10 µM |  |  |  |  |  |  |  |  | 
Cc1cc2c(cc1OS(N)(=O)=O)CC[C@@H]1[C@@H]2CC[C@]2(C)C(=O)CC[C@@H]12 | 0.26 µM |  |  |  |  |  |  |  |  | 
C[C@]12CC[C@@H]3c4cc(Br)c(O)cc4CC[C@H]3[C@@H]1CCC2=O | 33 µM |  |  |  |  |  |  |  |  | 
CCSc1cc2c(cc1O)CC[C@@H]1[C@@H]2CC[C@]2(C)[C@@H](O)CC[C@@H]12 | 23.2 µM | 16000 nM | 24 µM | 10 µM | 8500 nM | 18000 nM | 16 µM | 2000 nM | 14000 nM | GI50 (UACC-62): 11000 nM
CCc1cc2c(cc1O)CC[C@@H]1[C@@H]2CC[C@]2(C)C(=O)CC[C@@H]12 | 57.6 µM |  |  |  |  |  |  |  |  | 
C[C@]12CC[C@@H]3c4cc(I)c(O)cc4CC[C@H]3[C@@H]1CCC2=O | 38 µM |  |  |  |  |  |  |  |  | 
CCc1cc2c(cc1OS(N)(=O)=O)CC[C@@H]1[C@@H]2CC[C@]2(C)C(=O)CC[C@@H]12 | 0.34 µM | < 10 nM | < 0.01 µM | 0.014 µM | < 10 nM | < 10 nM | < 0.01 µM | < 10 nM | < 10 nM | IC50 (Steryl-sulfatase): 1800 nM; GI50 (UACC-62): < 10 nM
CSc1cc2c(cc1O)CC[C@@H]1[C@@H]2CC[C@]2(C)[C@@H](O)CC[C@@H]12 | 3.96 µM |  |  |  |  |  |  |  |  | 
COc1cc2c(cc1OS(N)(=O)=O)CC[C@@H]1[C@@H]2CC[C@]2(C)[C@@H](O)CC[C@@H]12 |  |  |  |  |  |  |  |  |  | IC50 (Mus musculus): 33 µM; IC50 (Steryl-sulfatase): 34 nM
COc1cc2c(cc1OS(=O)(=O)N(C)C)CC[C@@H]1[C@@H]2CC[C@]2(C)C(=O)CC[C@@H]12 | > 10 µM |  |  |  |  |  |  |  |  | 
CSc1cc2c(cc1OS(N)(=O)=O)CC[C@@H]1[C@@H]2CC[C@]2(C)C(=O)CC[C@@H]12 | 0.4 µM | 45 nM | 22 µM | 0.229 µM | 88 nM | 760 nM | 35 µM | < 10 nM | 12 nM | IC50 (Steryl-sulfatase): 120 nM; GI50 (UACC-62): 52 nM
CSc1cc2c(cc1O)CC[C@@H]1[C@@H]2CC[C@]2(C)C(=O)CC[C@@H]12 | 33.4 µM | 14000 nM | 85 µM | 20.4 µM | 20000 nM | 19000 nM | 27 µM | 12000 nM | 22000 nM | GI50 (UACC-62): 12000 nM
CCc1cc2c(cc1O)CC[C@@H]1[C@@H]2CC[C@]2(C)[C@@H](O)CC[C@@H]12 | 10.5 µM | 3300 nM | 11 µM | 6.5 µM | 3500 nM | 7300 nM | 6.1 µM | 1700 nM | 2900 nM | 
CCOc1cc2c(cc1O)CC[C@@H]1[C@@H]2CC[C@]2(C)C(=O)CC[C@@H]12 | 9.04 µM |  |  |  |  |  |  |  |  | 
C[C@]12CC[C@@H]3c4cc(Br)c(OS(N)(=O)=O)cc4CC[C@H]3[C@@H]1CCC2=O | 6.95 µM |  |  |  |  |  |  |  |  | 
C[C@]12CC[C@@H]3c4cc(I)c(OS(N)(=O)=O)cc4CC[C@H]3[C@@H]1CCC2=O | 1.59 µM |  |  |  |  |  |  |  |  | 
COc1cc2c(cc1OS(=O)(=O)NC(C)=O)CC[C@@H]1[C@@H]2CC[C@]2(C)C(=O)CC[C@@H]12 | 168 µM |  |  |  |  |  |  |  |  | 
CCSc1cc2c(cc1O)CC[C@@H]1[C@@H]2CC[C@]2(C)C(=O)CC[C@@H]12 | 31.9 µM |  |  |  |  |  |  |  |  | 
CCc1cc2c(cc1OS(N)(=O)=O)CC[C@@H]1[C@@H]2CC[C@]2(C)[C@@H](O)CC[C@@H]12 | 0.07 µM | < 10 nM | < 0.01 µM | 0.016 µM | < 10 nM | 40 nM | < 0.01 µM | < 10 nM | < 10 nM | IC50 (Steryl-sulfatase): 1000 nM; GI50 (UACC-62): < 10 nM
CCOc1cc2c(cc1OS(N)(=O)=O)CC[C@@H]1[C@@H]2CC[C@]2(C)C(=O)CC[C@@H]12 | 4.84 µM |  |  |  |  |  |  |  |  | IC50 (Steryl-sulfatase): 890 nM
CSc1cc2c(cc1OS(N)(=O)=O)CC[C@@H]1[C@@H]2CC[C@]2(C)[C@@H](O)CC[C@@H]12 | 0.43 µM |  |  |  |  |  |  |  |  | 
COc1cc2c(cc1OS(N)(=O)=O)CC[C@@H]1[C@@H]2CC[C@]2(C)C(=O)CC[C@@H]12 | 0.3 µM | 120 nM | 0.32 µM | 0.095 µM | 65 nM | 600 nM | 0.16 µM | < 10 nM | < 10 nM | IC50 (Steryl-sulfatase): 42 nM; GI50 (UACC-62): 17 nM
C[C@]12CC[C@@H]3c4cc(S(C)(=O)=O)c(O)cc4CC[C@H]3[C@@H]1CCC2=O | 66 µM |  |  |  |  |  |  |  |  | 
CCSc1cc2c(cc1OS(N)(=O)=O)CC[C@@H]1[C@@H]2CC[C@]2(C)C(=O)CC[C@@H]12 | 35.2 µM | 1400 nM | 13 µM | 5.62 µM | 3200 nM | 11000 nM | 6.9 µM | 2200 nM | 2300 nM | GI50 (UACC-62): 5900 nM
COc1cc2c(cc1O)CC[C@@H]1[C@@H]2CC[C@]2(C)C(=O)CC[C@@H]12 | 21.3 µM |  |  |  |  |  |  |  |  | 
CCSc1cc2c(cc1OS(N)(=O)=O)CC[C@@H]1[C@@H]2CC[C@]2(C)[C@@H](O)CC[C@@H]12 | 23.4 µM |  |  |  |  |  |  |  |  | 
COc1cc2c(cc1O)CC[C@@H]1[C@@H]2CC[C@]2(C)[C@@H](O)CC[C@@H]12 [2-METHOXYESTRADIOL] |  | 320 nM | 1.8 µM | 1.3 µM | 470 nM | 950 nM | 0.7 µM | 80 nM | 210 nM | GI50 (UACC-62): 360 nM
C[C@]12CC[C@@H]3c4ccc(OS(N)(=O)=O)cc4CC[C@H]3[C@@H]1CCC2=O [EMATE] |  |  |  |  |  |  |  |  |  | IC50 (Steryl-sulfatase): 22 nM
